A short description of data set [1]: In vitro plasma stability / metabolite identification. In kind it is in vitro ADME. The conditions noted are these: 10 μM, 37 °C, 60 min incubation. The essentials:
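Mouse plasma was spiked at 10 μM and shaken at 37 °C. Triplicate aliquots at 0 and 60 min were quenched with 2 volumes of ice-cold acetonitrile containing 5 μM losartan, then centrifuged at 12000g for 10 min. Supernatant was diluted 1:1 with water. Parent loss and metabolites were tracked by C18 LC–ESI-TOF MS.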

For data set [2] the following is noted: cited from earlier work.
Data set [3] can be described thus: Plasma levels of 1 after single oral dose in mice. In kind it is in vivo, mouse. The conditions noted are these: dose equivalent of 10 mg/kg of 1, plasma 30 min after administration. The essentials: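 Male CD-1 mice (25–30 g) got a single oral dose of 10 mg/kg parent equivalent in 50 mM HEPES-buffered saline, pH 7.4, made the same day. At 30 min, mice were killed with pentobarbital and blood taken by cardiac puncture into heparin. Plasma (200g, 15 min; stored −80 °C) was assayed by C18 LC-MS/MS, parent transition 279.986 > 203.066/247.173, losartan internal standard. Mean ± SEM, n = 3.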

Data set [4] deals with rat chronic constriction injury model of neuropathic pain. Put plainly: Chronic constrictive injury. In kind it is in vivo. The settings on record: rat CCI. The essentials:
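Male Sprague–Dawley rats (200–250 g, n = 10–15/group) received four loose chromic gut ligatures, 1 mm apart, on the sciatic nerve. From day 10 post-surgery, hind-paw withdrawal latency to a plantar thermal stimulus was read to 0.1 s (normal response within 15 s). Difference score: nonligated minus ligated. Sessions twice weekly, 3 days apart. Daily oral gavage, 1 h pre-test. Gabapentin 50/100 mg/kg po as control. Student's t-test.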

The next data set has as its target rhGCPII (Homo sapiens, UniProt Q04609). Put plainly: GCPII radioenzymatic inhibition assay with 3H-NAAG. In kind it is biochemical. The conditions noted are these: relative to compound 1. The essentials: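 Recombinant human GCPII was started with a mix of 0.31 μM NAAG plus 15 nM 3H-NAAG (concentrations in the added mix). After 20 min, the reaction was stopped with 200 mM potassium phosphate, 50 mM EDTA and 2 mM β-mercaptoethanol, pH 7.4. Released glutamate was isolated by ion exchange and counted by scintillation. IC50 was fitted from inhibition curves.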

Data set [5] in a line: Stability under GCPII enzyme assay conditions. The settings on record: 30 m in aqueous buffer; pH 8.0. In kind it is physicochemical.

rhGCPII, sequence (Q04609 whole entry): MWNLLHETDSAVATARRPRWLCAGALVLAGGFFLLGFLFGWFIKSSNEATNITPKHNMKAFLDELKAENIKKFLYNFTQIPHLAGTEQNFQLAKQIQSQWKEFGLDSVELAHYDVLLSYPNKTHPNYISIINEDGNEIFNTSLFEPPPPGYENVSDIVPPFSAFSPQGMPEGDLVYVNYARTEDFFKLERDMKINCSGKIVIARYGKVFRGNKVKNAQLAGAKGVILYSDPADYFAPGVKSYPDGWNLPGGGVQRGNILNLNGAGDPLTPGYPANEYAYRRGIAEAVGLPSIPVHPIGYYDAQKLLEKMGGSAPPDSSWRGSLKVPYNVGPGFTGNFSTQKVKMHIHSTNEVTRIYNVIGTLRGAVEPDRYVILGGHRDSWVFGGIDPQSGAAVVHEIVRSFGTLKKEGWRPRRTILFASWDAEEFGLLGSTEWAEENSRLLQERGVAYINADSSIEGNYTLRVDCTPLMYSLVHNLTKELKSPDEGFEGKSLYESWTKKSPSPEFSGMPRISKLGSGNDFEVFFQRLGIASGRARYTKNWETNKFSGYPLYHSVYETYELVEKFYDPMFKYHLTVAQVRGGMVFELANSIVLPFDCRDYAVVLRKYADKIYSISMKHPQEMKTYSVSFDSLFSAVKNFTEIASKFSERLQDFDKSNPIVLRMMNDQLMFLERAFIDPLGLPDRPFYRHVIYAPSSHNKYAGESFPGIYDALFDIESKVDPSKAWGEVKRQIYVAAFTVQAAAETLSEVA

Turning to `O=C(CCC(Cc1ccc(C(=O)O)cc1)C(=O)O)NO` (stereo not drawn) [Compound 1, 4-Carboxy-α-[3-(hydroxyamino)-3-oxopropyl]-benzenepropanoic acid], the “stability / bioconversion in mouse plasma (in words)” value (“stability / bioconversion” below) in data set [1] is “completely stable”. For the same molecule, the “distribution to sciatic nerves (in words)” value in data set [2] is “good distribution to sciatic nerves”.
Consider `CC(=O)ONC(=O)CCC(Cc1ccc(C(=O)O)cc1)C(=O)O` (stereo not shown) [Compound 7, 4-(5-(Acetoxyamino)-2-carboxy-5-oxopentyl)benzoic Acid], for which the “plasma levels of 1 following oral administration of prodrug (in words)” value (shortened to “plasma levels”) in data set [3] was “equal or higher”.
`CC(=O)Oc1ccc(CONC(=O)CCC(Cc2ccc(C(=O)O)cc2)C(=O)O)cc1` (stereo not shown) [Compound 12, 4-(5-(((4-Acetoxybenzyl)oxy)amino)-2-carboxy-5-oxopentyl)-benzoic Acid]: the “stability / bioconversion” value in data set [1] is reported as “complete conversion of prodrug 12 to 1”. The “effect on absolute latency of the sham operated side” value in data set [4] (4.6 mg/kg/day po) is “no significant effect”. The “first day of significantly reduced thermal hyperalgesia” value in data set [4] (12 at 4.6 mg/kg/day po (3 mg/kg equivalent of 1)) worked out at 4 days. In data set [3], the “plasma levels” value is “equal or higher”.
Turning to `Cc1oc(=O)oc1CONC(=O)CCC(Cc1ccc(C(=O)O)cc1)C(=O)O` (stereo not shown) [Compound 17, 4-(2-Carboxy-5-(((5-methyl-2-oxo-1,3-dioxol-4-yl)methoxy)-amino)-5-oxopentyl)benzoic Acid], in data set [3], the “plasma levels” value is given as “equal or higher”. For the same molecule, at rhGCPII, the “fold less potency compared to 1 (GCPII inhibition)” value worked out at 12 fold. The “stability under GCPII enzyme assay conditions (in words)” value in data set [5] is on record as “partial hydrolysis to 1”.
As to `CCOC(=O)c1ccc(CC(CCC(=O)NOCc2ccc(OC(C)=O)cc2)C(=O)O)cc1` (stereo not shown) [Compound 23, 5-(((4-Acetoxybenzyl)oxy)amino)-2-(4-(ethoxycarbonyl)benzyl)-5-oxopentanoic Acid], in data set [1], the “stability / bioconversion” value is reported as “not converted into 1”.
On the same count and under the same terms, in the case of `CC(=O)Oc1ccc(CONC(=O)CCC(Cc2ccc(C(=O)OCOC(=O)OC(C)C)cc2)C(=O)O)cc1` (stereo not shown) [Compound 30, 5-(((4-Acetoxybenzyl)oxy)amino)-2-(4-((((isopropoxycarbonyl)-oxy)methoxy)carbonyl)benzyl)-5-oxopentanoic Acid] it was “completely hydrolyzed”.
On to `NCC1(CC(=O)O)CCCCC1` [gabapentin, reference compound], for which the “reversal of allodynia (positive control)” value in data set [4] (100 mg/kg po daily, maintained throughout the dosing period) was “significantly reversed allodynia”.

(Values after PMC5795597 (Journal of medicinal chemistry, 2017).)
